≈ marks a conversion by molar mass, not a printed value.
Legend:
Format in all cases: functional
Moraxella catarrhalis [1] = experiment: Antimicrobial activity against Moraxella catarrhalis clinical isolates incubated for 48 hrs by microdilution broth method
Procedure, shortened: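 Stocks in DMSO were diluted at least 10-fold into Mueller-Hinton broth, then 2-fold serially diluted in MH from 500 to 15.6 μg/ml. Bacteria were added, with DMSO-only dilution controls, and incubated at 37 °C for 48 h. Growth was scored at 24 and 48 h. MIC was the lowest concentration with no growth. Run in quadruplicate.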

Moraxella catarrhalis [2] = experiment: Bactericidal activity against Moraxella catarrhalis clinical isolates incubated for 48 hrs by microdilution broth method and standard plating method
Procedure, shortened: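 Broth microdilution in Mueller-Hinton broth, 2-fold series from 500 to 15.6 μg/ml, with DMSO-only controls, 37 °C for 48 h. Wells showing no growth were plated (10 μL) on MH agar. MBC was the lowest concentration giving no growth on plating. Run in quadruplicate.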

[3] = system: Mycobacterium tuberculosis; experiment: Antimicrobial activity against Mycobacterium tuberculosis H37Rv incubated for 48 hrs by microdilution broth method

O=C1CC(Sc2ccc(F)cc2F)N1C(=O)NCc1ccccc1 (racemic)
MIC (Moraxella catarrhalis [1]): 1.63 µg/mL (≈ 4.68 µM)
MBC (Moraxella catarrhalis [2]): 1.63 µg/mL (≈ 4.68 µM)
MIC [3]: 100 µg/mL (≈ 287 µM)

O=C1CC(Sc2c(F)c(F)c(F)c(F)c2F)N1C(=O)NCc1ccccc1 (racemic)
MIC (Moraxella catarrhalis [1]): 3.1 µg/mL (≈ 7.7 µM)
MBC (Moraxella catarrhalis [2]): 6.25 µg/mL (≈ 15.5 µM)
MIC [3]: > 100 µg/mL

O=C1CC(Sc2ccc(F)cc2Cl)N1C(=O)NCc1ccccc1 (racemic)
MIC (Moraxella catarrhalis [1]): 12.5 µg/mL (≈ 34.3 µM)
MBC (Moraxella catarrhalis [2]): 25 µg/mL (≈ 68.5 µM)
MIC [3]: 25 µg/mL (≈ 68.5 µM)

O=C1CC(Sc2ccc(F)c(Cl)c2)N1C(=O)NCc1ccccc1 (racemic)
MIC (Moraxella catarrhalis [1]): 6.25 µg/mL (≈ 17.1 µM)
MBC (Moraxella catarrhalis [2]): 6.25 µg/mL (≈ 17.1 µM)
MIC [3]: 25 µg/mL (≈ 68.5 µM)

O=C1CC(Sc2ccc(Cl)cc2Cl)N1C(=O)NCc1ccccc1 (racemic)
MIC (Moraxella catarrhalis [1]): 3.13 µg/mL (≈ 8.21 µM)
MBC (Moraxella catarrhalis [2]): 6.25 µg/mL (≈ 16.4 µM)
MIC [3]: 25 µg/mL (≈ 65.6 µM)

O=C1CC(Sc2ccc([N+](=O)[O-])cc2)N1C(=O)NCc1ccccc1 (racemic)
MIC (Moraxella catarrhalis [1]): 3.12 µg/mL (≈ 8.74 µM)
MBC (Moraxella catarrhalis [2]): 25 µg/mL (≈ 70 µM)
MIC [3]: 25 µg/mL (≈ 70 µM)

O=C1CC(Sc2ccccc2C(F)(F)F)N1C(=O)NCc1ccccc1 (racemic)
MIC (Moraxella catarrhalis [1]): 25 µg/mL (≈ 65.7 µM)
MBC (Moraxella catarrhalis [2]): 25 µg/mL (≈ 65.7 µM)
MIC [3]: 125 µg/mL (≈ 329 µM)

COc1ccccc1SC1CC(=O)N1C(=O)NCc1ccccc1 (racemic)
MIC (Moraxella catarrhalis [1]): 200 µg/mL (≈ 584 µM)
MBC (Moraxella catarrhalis [2]): 200 µg/mL (≈ 584 µM)
MIC [3]: 125 µg/mL (≈ 365 µM)

COc1cccc(SC2CC(=O)N2C(=O)NCc2ccccc2)c1 (racemic)
MIC (Moraxella catarrhalis [1]): 200 µg/mL (≈ 584 µM)
MBC (Moraxella catarrhalis [2]): 200 µg/mL (≈ 584 µM)
MIC [3]: 100 µg/mL (≈ 292 µM)

COc1ccc(SC2CC(=O)N2C(=O)NCc2ccccc2)cc1 (racemic)
MIC (Moraxella catarrhalis [1]): 200 µg/mL (≈ 584 µM)
MBC (Moraxella catarrhalis [2]): 200 µg/mL (≈ 584 µM)
MIC [3]: 125 µg/mL (≈ 365 µM)

COc1ccc(OC)c(SC2CC(=O)N2C(=O)NCc2ccccc2)c1 (racemic)
MIC (Moraxella catarrhalis [1]): 100 µg/mL (≈ 268 µM)
MBC (Moraxella catarrhalis [2]): 200 µg/mL (≈ 537 µM)
MIC [3]: 50 µg/mL (≈ 134 µM)

COc1ccc(SC2CC(=O)N2C(=O)NCc2ccccc2)cc1OC (racemic)
MIC (Moraxella catarrhalis [1]): 200 µg/mL (≈ 537 µM)
MBC (Moraxella catarrhalis [2]): > 200 µg/mL
MIC [3]: 250 µg/mL (≈ 671 µM)

O=C1CC(Sc2cccs2)N1C(=O)NCc1ccccc1 (racemic)
MIC (Moraxella catarrhalis [1]): 50 µg/mL (≈ 157 µM)
MBC (Moraxella catarrhalis [2]): 100 µg/mL (≈ 314 µM)
MIC [3]: 6.25 µg/mL (≈ 19.6 µM)

CSc1ccc(SC2CC(=O)N2C(=O)NCc2ccccc2)cc1 (racemic)
MIC [3]: > 100 µg/mL

O=C1CC(Sc2cccc3ccccc23)N1C(=O)NCc1ccccc1 (racemic)
MIC (Moraxella catarrhalis [1]): 200 µg/mL (≈ 552 µM)
MBC (Moraxella catarrhalis [2]): > 200 µg/mL
MIC [3]: > 100 µg/mL

O=C1CC(Oc2ccc([N+](=O)[O-])cc2)N1C(=O)NCc1ccccc1 (racemic)
MIC (Moraxella catarrhalis [1]): 6.25 µg/mL (≈ 18.3 µM)
MBC (Moraxella catarrhalis [2]): 6.25 µg/mL (≈ 18.3 µM)
MIC [3]: 250 µg/mL (≈ 732 µM)

O=C1CC(Oc2ccc(C(F)(F)F)cc2)N1C(=O)NCc1ccccc1 (racemic)
MIC (Moraxella catarrhalis [1]): 50 µg/mL (≈ 137 µM)
MBC (Moraxella catarrhalis [2]): > 200 µg/mL
MIC [3]: 125 µg/mL (≈ 343 µM)

O=C1CC([Se]c2ccccc2)N1C(=O)NCc1ccccc1 (racemic)
MIC (Moraxella catarrhalis [1]): 50 µg/mL (≈ 139 µM)
MBC (Moraxella catarrhalis [2]): 50 µg/mL (≈ 139 µM)
MIC [3]: 25 µg/mL (≈ 69.6 µM)

C#CCCCC(=O)N1C(=O)CC1Sc1ccccc1 (racemic)
MIC (Moraxella catarrhalis [1]): 100 µg/mL (≈ 366 µM)
MBC (Moraxella catarrhalis [2]): 100 µg/mL (≈ 366 µM)
MIC [3]: 45 µg/mL (≈ 165 µM)

O=C1CC(Sc2ccccc2)N1C(=O)NC(c1ccccc1)c1ccccc1 (racemic)
MIC [3]: 50 µg/mL (≈ 129 µM)

O=C1CC(Sc2ccccc2)N1C(=O)NC1c2ccccc2-c2ccccc21 (racemic)
MIC [3]: > 100 µg/mL

O=C1CC(Sc2ccccc2)N1C(=O)Nc1cccc2ccccc12 (racemic)
MIC [3]: 25 µg/mL (≈ 71.8 µM)

O=C1CC(Sc2ccc(F)cc2)N1C(=O)NC(c1ccccc1)c1ccccc1 (racemic)
MIC (Moraxella catarrhalis [1]): > 200 µg/mL
MBC (Moraxella catarrhalis [2]): > 200 µg/mL
MIC [3]: > 100 µg/mL

O=C1CC(Sc2ccc(F)cc2)N1C(=O)NCC(c1ccccc1)c1ccccc1 (racemic)
MIC (Moraxella catarrhalis [1]): > 200 µg/mL
MBC (Moraxella catarrhalis [2]): > 200 µg/mL
MIC [3]: > 100 µg/mL

CCNC(=O)N1C(=O)CC1Sc1ccc(F)cc1F (racemic)
MIC [3]: > 100 µg/mL

CC(NC(=O)N1C(=O)CC1Sc1ccccc1)c1cccc2ccccc12 (racemic)
MIC (Moraxella catarrhalis [1]): > 200 µg/mL
MBC (Moraxella catarrhalis [2]): > 200 µg/mL
MIC [3]: > 100 µg/mL

O=C1CC(Sc2ccc(F)cc2F)N1C(=O)NCc1ccccc1F (racemic)
MIC [3]: 50 µg/mL (≈ 136 µM)

COc1ccccc1CNC(=O)N1C(=O)CC1Sc1ccc(F)cc1F (racemic)
MIC [3]: ≥ 100 µg/mL

O=C1CC(Sc2ccc(F)cc2F)N1C(=O)Nc1ccccc1F (racemic)
MIC [3]: 25 µg/mL (≈ 71 µM)

O=C1CC(Sc2ccc(F)cc2Cl)N1C(=O)NC(c1ccccc1)c1ccccc1 (racemic)
MIC (Moraxella catarrhalis [1]): > 200 µg/mL
MBC (Moraxella catarrhalis [2]): > 200 µg/mL
MIC [3]: 50 µg/mL (≈ 113 µM)

Reference: ChEMBL document CHEMBL3392996, “Non-transpeptidase binding arylthioether β-lactams active against Mycobacterium tuberculosis and Moraxella catarrhalis” (2015)
